Assay results reported in ChEMBL document CHEMBL1759951, “Furostanol saponins from the rhizomes of Dioscorea japonica and their effects on NGF induction” (Bioorg Med Chem Lett, 2011).

Experiments:
[1] = Cytotoxicity against rat C6 cells assessed as viable cells at 20 uM after 24 hrs by MTT assay; type: cell-based; settings: read-out: Activity
Procedure, shortened: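 C6 rat glioma cells exposed to test agent at 20 μM for 24 h; viability read by MTT and expressed as percentage of untreated control. Means ± SD of three independent experiments, each in triplicate; significance versus control by Student's t-test (p < 0.05).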

C6 = test: Induction of NGF production in rat C6 cells at 20 uM after 24 hrs by ELISA relative to untreated control; type: functional
Procedure, shortened: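 C6 glioma cells treated at 20 μM for 24 h; NGF released into C6-conditioned medium quantified by ELISA, reported as percentage of untreated control. Means ± SD from three independent experiments run in triplicate; Student's t-test versus control, p < 0.05.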

| Compound | viability at 24 h, 20 µM [1] [%] | Activity (C6) [%] |
| --- | --- | --- |
| Oc1cc(O)cc(CCc2ccccc2)c1 [DIHYDROPINOSYLVIN] | 105 | 117 |
| COc1cc(O)cc(CCc2ccccc2O)c1 [BATATASIN IV] | 95 | 106.1 |
| CCCCO[C@]1(CO)O[C@H](CO)[C@@H](O)[C@@H]1O | 102 | 117.5 |
| CC1=CC(=O)CC(C)(C)[C@@]1(O)/C=C/[C@@H](C)O [BLUMENOL A] | 101 | 122.2 |
| CO[C@]1(CC[C@@H](C)CO[C@@H]2O[C@H](CO)[C@@H](O)[C@H](O)[C@H]2O)O[C@H]2C[C@H]3[C@@H]4CC=C5C[C@@H](O[C@@H]6O[C@H](CO)[C@@H](O[C@@H]7OC[C@H](O)[C@H](O)[C@H]7O)[C@H](O)[C@H]6O[C@@H]6O[C@@H](C)[C@H](O)[C@@H](O)[C@H]6O)CC[C@]5(C)[C@H]4CC[C@]3(C)[C@H]2[C@@H]1C [COREAJAPONINS B] | 98 | 132.9 |
| C[C@H](CC[C@@]1(O)O[C@H]2C[C@H]3[C@@H]4CC=C5C[C@@H](O[C@@H]6O[C@H](CO)[C@@H](O[C@@H]7OC[C@H](O)[C@H](O)[C@H]7O)[C@H](O)[C@H]6O[C@@H]6O[C@@H](C)[C@H](O)[C@@H](O)[C@H]6O)CC[C@]5(C)[C@H]4CC[C@]3(C)[C@H]2[C@@H]1C)CO[C@@H]1O[C@H](CO)[C@@H](O)[C@H](O)[C@H]1O [COREAJAPONINS A] | 106 | 107.2 |
| COCC(=O)c1ccc(O)cc1 | 99.8 | 105.6 |
| COc1cc(O)cc(CCc2ccccc2OC)c1 [STILBOSTEMINN] | 104 | 104.6 |
| NC(=O)NC1NC(=O)NC1=O (centres undefined) [ALLANTOIN] | 100 | 102.4 |
| CC[C@H](CC[C@@H](C)[C@H]1CC[C@H]2[C@@H]3CC=C4C[C@@H](O)CC[C@]4(C)[C@H]3CC[C@]12C)C(C)C [BETA-SITOSTEROL] | 104 | 106.1 |
| COc1cc(CC[C@@H](O)C[C@@H](O)CCc2ccc(O)c(OC)c2)ccc1O | 102 | 120.7 |
| CC(=O)CCc1ccc(O)cc1 [RASPBERRYKETONE] | 101 | 106.8 |
